Results from ChEMBL document CHEMBL2321820, “Discovery of HSD-621 as a Potential Agent for the Treatment of Type 2 Diabetes” (ACS Med Chem Lett, 2013).

Columns and labels:
Mus musculus [1] = species: Mus musculus; assay: Toxicity in C57B6 DIO mouse assessed as elevation of alanine aminotransferase at 0.3 mg/g of food after 31 days; type: organism-based; details: in vivo, po, 744 h
Mus musculus [2] = species: Mus musculus; assay: Toxicity in C57B6 DIO mouse assessed as elevation of aspartate aminotransferase at 0.3 mg/g of food after 31 days; type: organism-based; details: in vivo, po, 744 h
Mus musculus [3] = species: Mus musculus; assay: Antidiabetic activity in C57B6 DIO mouse assessed as reduction in fasting insulin level at 0.3 mg/g of food after 31 days by HPLC analysis relative to untreated control; type: functional; parameters: scale not given: the % may be the effect or the level left
Procedure, shortened: (§1)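 Male C57B6 mice, 5.5–7 months old, kept on a 35.5% fat diet for 4 months. Compound was mixed into food at 0.3 mg drug/g food for 31 days. Controls received diet 12492. Glucose and insulin were measured fed and fasting.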

Mus musculus [4] = species: Mus musculus; assay: Antidiabetic activity in C57B6 DIO mouse assessed as reduction in fasting glucose level at 0.3 mg/g of food after 31 days by HPLC analysis relative to untreated control; type: functional; parameters: scale not given: the % may be the effect or the level left; procedure, shortened: as §1
Mus musculus [5] = species: Mus musculus; assay: Antidiabetic activity in C57B6 DIO mouse assessed as reduction in fed insulin level at 0.3 mg/g of food after 31 days by HPLC analysis relative to untreated control; type: functional; parameters: scale not given: the % may be the effect or the level left; procedure, shortened: as §1
Mus musculus [6] = species: Mus musculus; assay: Antidiabetic activity in C57B6 DIO mouse assessed as reduction in fed glucose level at 0.3 mg/g of food after 31 days by HPLC analysis relative to untreated control; type: functional; parameters: scale not given: the % may be the effect or the level left; procedure, shortened: as §1
Mus musculus [7] = species: Mus musculus; assay: Toxicity in C57B6 DIO mouse assessed as body weight change at 0.3 mg/g of food after 31 days relative to untreated control; type: organism-based; details: in vivo, po, 744 h
Salmonella typhimurium = assay: Genotoxicity in Salmonella typhimurium by Ames test; type: toxicity, organism-based; details: salmonella enterica subsp. enterica serovar typhimurium
[8] = target: Voltage-gated inwardly rectifying potassium channel KCNH2 (Homo sapiens, UniProt Q12809); assay: Activity at human ERG at 33 uM
Sequence of Voltage-gated inwardly rectifying potassium channel KCNH2 (Q12809 whole entry): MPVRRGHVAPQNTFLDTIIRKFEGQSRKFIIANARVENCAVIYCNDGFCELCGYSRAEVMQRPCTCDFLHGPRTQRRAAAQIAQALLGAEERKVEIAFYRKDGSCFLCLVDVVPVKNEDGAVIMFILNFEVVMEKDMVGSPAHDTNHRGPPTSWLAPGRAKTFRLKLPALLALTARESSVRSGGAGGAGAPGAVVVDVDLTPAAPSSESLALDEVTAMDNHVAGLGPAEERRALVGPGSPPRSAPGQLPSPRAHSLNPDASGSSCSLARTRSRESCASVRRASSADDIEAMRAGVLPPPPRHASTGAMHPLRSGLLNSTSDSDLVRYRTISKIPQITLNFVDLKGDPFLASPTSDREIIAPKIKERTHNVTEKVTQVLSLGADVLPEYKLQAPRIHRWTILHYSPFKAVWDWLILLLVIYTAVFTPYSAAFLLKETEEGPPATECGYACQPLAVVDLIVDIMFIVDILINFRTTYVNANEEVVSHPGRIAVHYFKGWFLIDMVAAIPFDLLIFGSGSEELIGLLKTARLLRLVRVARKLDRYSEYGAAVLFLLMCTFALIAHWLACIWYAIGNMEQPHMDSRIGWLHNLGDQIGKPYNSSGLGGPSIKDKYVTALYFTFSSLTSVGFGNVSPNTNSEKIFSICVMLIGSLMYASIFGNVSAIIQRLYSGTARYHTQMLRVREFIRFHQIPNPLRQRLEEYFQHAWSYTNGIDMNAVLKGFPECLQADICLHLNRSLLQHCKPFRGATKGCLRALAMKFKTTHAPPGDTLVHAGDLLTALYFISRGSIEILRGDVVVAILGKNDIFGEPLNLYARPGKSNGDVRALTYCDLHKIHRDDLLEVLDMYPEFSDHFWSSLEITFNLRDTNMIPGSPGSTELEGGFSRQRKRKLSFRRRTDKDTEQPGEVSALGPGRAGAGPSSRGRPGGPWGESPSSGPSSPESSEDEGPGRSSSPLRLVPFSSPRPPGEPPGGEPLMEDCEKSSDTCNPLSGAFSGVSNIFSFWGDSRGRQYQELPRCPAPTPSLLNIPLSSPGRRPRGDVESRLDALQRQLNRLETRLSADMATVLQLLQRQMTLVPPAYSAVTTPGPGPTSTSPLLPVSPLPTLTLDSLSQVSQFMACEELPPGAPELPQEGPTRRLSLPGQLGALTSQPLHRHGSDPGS

[9] = Oral bioavailability in Sprague-Dawley rat at 10 mg/kg; type: ADME, organism-based; details: in vivo
Procedure, shortened: (§2)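 SD rats received 2 mg/kg iv in 50% DMSO/50% PEG200, or 10 mg/kg po in 2% Tween/0.5% methyl cellulose in water. PK parameters come from each route.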

[10] = Oral bioavailability in C57B6 mouse at 10 mg/kg; type: ADME, organism-based; details: in vivo
Procedure, shortened: (§3)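 Male C57B6 mice. IV dose of 2 mg/kg in 50% DMSO/50% PEG200. Oral dose of 10 mg/kg in 2% Tween/0.5% methyl cellulose in water. Values are PK parameters from the iv and po arms.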

[11] = Half life in C57B6 mouse at 10 mg/kg, po; type: ADME, organism-based; parameters: dose 10 mg/kg, route oral; details: in vivo; procedure, shortened: as §3
[12] = AUC in C57B6 mouse at 10 mg/kg, po; type: ADME, organism-based; parameters: dose 10 mg/kg, route oral; details: plasma; procedure, shortened: as §3
[13] = Cmax in Sprague-Dawley rat at 10 mg/kg, po; type: ADME, organism-based; parameters: dose 10 mg/kg, route oral; details: in vivo; procedure, shortened: as §2
[14] = Half life in Beagle dog at 2 mg/kg, iv; type: ADME, organism-based, Canis lupus familiaris; parameters: dose 2 mg/kg, route intravenous; details: in vivo
Procedure, shortened: (§4)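 Male dogs were given 2 mg/kg intravenously in 50% DMSO/50% PEG200.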

[15] = Half life in C57B6 mouse at 2 mg/kg, iv; type: ADME, organism-based; parameters: dose 2 mg/kg, route intravenous; details: in vivo; procedure, shortened: as §3
[16] = Half life in Sprague-Dawley rat at 2 mg/kg, iv; type: ADME, organism-based; parameters: dose 2 mg/kg, route intravenous; details: in vivo; procedure, shortened: as §2
[17] = AUC in Beagle dog at 2 mg/kg, iv; type: ADME, organism-based, Canis lupus familiaris; parameters: dose 2 mg/kg, route intravenous; details: plasma; procedure, shortened: as §4
[18] = AUC in Sprague-Dawley rat at 2 mg/kg, iv; type: ADME, organism-based; parameters: dose 2 mg/kg, route intravenous; details: plasma; procedure, shortened: as §2
[19] = Volume of distribution at steady state in Sprague-Dawley rat at 2 mg/kg, iv; type: ADME, organism-based; parameters: dose 2 mg/kg, route intravenous; details: in vivo, read-out: Vdss
Procedure, shortened: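 Sprague-Dawley rats given a single iv dose of 2 mg/kg in 50% DMSO/50% PEG200. A separate oral arm received 10 mg/kg in 2% Tween/0.5% methyl cellulose in water.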

[20] = Volume of distribution at steady state in C57B6 mouse at 2 mg/kg, iv; type: ADME, organism-based; parameters: dose 2 mg/kg, route intravenous; details: in vivo, read-out: Vdss; procedure, shortened: as §3
[21] = Half life in rat liver microsomes; type: ADME, Microsome
[22] = target: T1, 11-beta-hydroxysteroid dehydrogenase type 2 (Homo sapiens, UniProt P80365); assay: Inhibition of human 11beta-HSD2 expressed in CHO cells using […] as substrate incubated for 30 mins prior to substrate addition measured after 120 mins by scintillation counting analysis; type: cell-based
T1 sequence (P80365 whole entry): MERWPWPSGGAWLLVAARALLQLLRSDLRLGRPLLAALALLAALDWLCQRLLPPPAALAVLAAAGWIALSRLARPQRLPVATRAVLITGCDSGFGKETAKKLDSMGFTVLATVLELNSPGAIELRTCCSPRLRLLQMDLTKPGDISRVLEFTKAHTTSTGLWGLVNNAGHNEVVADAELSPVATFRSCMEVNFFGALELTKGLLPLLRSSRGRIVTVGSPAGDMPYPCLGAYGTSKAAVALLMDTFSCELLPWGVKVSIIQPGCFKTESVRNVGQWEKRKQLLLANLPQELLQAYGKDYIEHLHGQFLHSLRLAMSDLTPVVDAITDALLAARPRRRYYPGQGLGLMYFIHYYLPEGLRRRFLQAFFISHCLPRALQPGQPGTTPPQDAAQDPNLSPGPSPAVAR

[23] = Half life in mouse liver microsomes; type: ADME, Microsome
[24] = Half life in human liver microsomes; type: ADME, Microsome
[25] = AUC in Beagle dog at 5 mg/kg, po; details: plasma
[26] = Cmax in Beagle dog at 5 mg/kg, po; details: in vivo
[27] = Half life in Beagle dog at 5 mg/kg, po; details: in vivo

C[C@@H]1CN(c2ccc(F)cc2C(F)(F)F)CCN1S(=O)(=O)c1ccc([C@@](O)(C(N)=O)C(F)(F)F)s1
Activity (Mus musculus [1]): Non-toxic
Activity (Mus musculus [2]): Non-toxic
Activity (Mus musculus [3]): 33%
Activity (Mus musculus [4]): 15%
Activity (Mus musculus [5]): 44%
Activity (Mus musculus [6]): 19%
Activity (Mus musculus [7]): Non-toxic
Activity (Salmonella typhimurium): Non-toxic
Activity [8]: Not Active
bioavailability [9]: 61%
bioavailability [10]: 67%
half-life [11]: 4.8 h
AUC [12]: 11700 ng·h/mL
Cmax [13]: 656 ng/mL
half-life [14]: 20.3 h
half-life [15]: 6.1 h
half-life [16]: 8.6 h
AUC [17]: 32400 ng·h/mL
AUC [18]: 4310 ng·h/mL
Vd [19]: 3.8 L/kg
Vd [20]: 4.2 L/kg
half-life [21]: > 0.5 h
IC50 [22]: > 100 µM
half-life [23]: > 0.5 h
half-life [24]: > 0.5 h
AUC [25]: 43500 ng·h/mL
Cmax [26]: 1440 ng/mL
half-life [27]: 17.2 h
